Measurements reported in ChEMBL document CHEMBL4842312, “Phenoxazine nucleoside derivatives with a multiple activity against RNA and DNA viruses” (Eur J Med Chem, 2021).

System: Human betaherpesvirus 5
Assay: Antiviral activity against Human cytomegalovirus Davis
Type: functional, organism-based
Conditions: Human betaherpesvirus 5, Davis
Procedure, shortened: (§1)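 Confluent HEL cultures received 100 CCID50 or 20 PFU of virus, with 2 h adsorption before inoculum removal. Cells were then incubated with compound from 100 μM downward. Cytopathicity or plaques were scored once untreated infected controls reached completion.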

SMILES | EC50 [µM]
CCCCCCCCCCOc1ccc2c(c1)N(C)c1nc(=O)n([C@H]3C[C@H](O)[C@@H](CO)O3)cc1O2 | 20
Nc1nc(O)c2ncn(COC(CO)CO)c2n1 [GANCICLOVIR] | 1.79
CN1c2ccccc2Oc2cn([C@H]3C[C@H](O)[C@@H](CO)O3)c(=O)nc21 | > 100
CCCCCCCCCOc1ccc2c(c1)Nc1nc(=O)n(COCCO)cc1O2 | > 100
O=c1nc2c(cn1COCCO)Oc1ccccc1N2 | > 100

System: MDCK
Assay: Cytotoxicity in dog MDCK cells assessed as reduction in cell viability measured after 3 days by beckman coulter counting method
Type: cell-based, Canis lupus familiaris
Conditions: mdck, 72 h, time 3 day
Procedure, shortened: (§2)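 Cells were seeded at 5 × 10³/well, grown 24 h, then exposed to compound from 100 μM downward for 3 days at 37 °C. Cell number was counted with a Coulter counter.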

SMILES | CC50 [µM]
CCCCCCCCCCOc1ccc2c(c1)N(C)c1nc(=O)n([C@H]3C[C@H](O)[C@@H](CO)O3)cc1O2 | > 40
CN1c2ccccc2Oc2cn([C@H]3C[C@H](O)[C@@H](CO)O3)c(=O)nc21 | > 100
CCCCCCCCCOc1ccc2c(c1)Nc1nc(=O)n(COCCO)cc1O2 | > 100
O=c1nc2c(cn1COCCO)Oc1ccccc1N2 | > 100
CCC(CC)O[C@@H]1C=C(C(=O)O)C[C@H](N)[C@H]1NC(C)=O [OSELTAMIVIR CARBOXYLATE] | > 100

System: not listed separately
Assay: Selectivity index, ratio of CC50 for pig PEK cells to EC50 for Antiviral activity against Omsk hemorrhagic fever virus infected in pig PEK cells
Type: toxicity, cell-based
Conditions: read-out: Ratio CC50/EC50

SMILES | selectivity ratio
O=c1nc2c(cn1COCCO)Oc1ccccc1N2 | > 13

System: not listed separately
Assay: Selectivity index, ratio of CC50 for African green monkey Vero cells to EC50 for Antiviral activity against Chikungunya virus infected in African green monkey Vero cells
Type: toxicity
Conditions: read-out: Ratio CC50/EC50

SMILES | selectivity ratio
CCCCCCCCCCOc1ccc2c(c1)N(C)c1nc(=O)n([C@H]3C[C@H](O)[C@@H](CO)O3)cc1O2 | 83
O=c1nc2c(cn1COCCO)Oc1ccccc1N2 | > 3

System: HEp-2
Assay: Cytotoxicity in human Hep2 cells assessed as reduction in cell viability measured after 3 days by beckman coulter counting method
Type: functional
Conditions: HEp-2, 72 h, time 3 day
Procedure, shortened: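 Hep2 cells seeded at 5 × 10³ cells/well and allowed to grow 24 h, then exposed to compound dilutions starting at 100 μM for 3 days at 37 °C. Cell number measured by Coulter counter.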

SMILES | CC50 [µM]
CCCCCCCCCCOc1ccc2c(c1)N(C)c1nc(=O)n([C@H]3C[C@H](O)[C@@H](CO)O3)cc1O2 | > 100
CN1c2ccccc2Oc2cn([C@H]3C[C@H](O)[C@@H](CO)O3)c(=O)nc21 | > 100
NC(=O)c1ncn([C@@H]2O[C@H](CO)[C@@H](O)[C@H]2O)n1 [RIBAVIRIN] | 250
O=c1nc2c(cn1COCCO)Oc1ccccc1N2 | > 100

System: not listed separately
Assay: Selectivity index, ratio of CC50 for human HEL cells to EC50 for antiviral activity against thymidine kinase positive Varicella zoster virus
Type: toxicity
Conditions: read-out: Ratio CC50/EC50

SMILES | selectivity ratio
CCCCCCCCCCOc1ccc2c(c1)N(C)c1nc(=O)n([C@H]3C[C@H](O)[C@@H](CO)O3)cc1O2 | > 11

System: Tick-borne encephalitis virus
Assay: Antiviral activity against Tick-borne encephalitis virus infected in pig PEK cells assessed as reduction in virus plaque formation preincubated with virus for 1 hr followed by cell infection and measured after 1 hr by crystal violet staining based assay
Type: functional, organism-based
Conditions: not given

SMILES | EC50 [µM]
CCCCCCCCCCOc1ccc2c(c1)N(C)c1nc(=O)n([C@H]3C[C@H](O)[C@@H](CO)O3)cc1O2 | 5.4
CN1c2ccccc2Oc2cn([C@H]3C[C@H](O)[C@@H](CO)O3)c(=O)nc21 | 40
O=c1nc2c(cn1COCCO)Oc1ccccc1N2 | 23.6

System: Omsk hemorrhagic fever virus
Assay: Antiviral activity against Omsk hemorrhagic fever virus infected in pig PEK cells assessed as reduction in virus plaque formation preincubated with virus for 1 hr followed by cell infection and measured after 1 hr by crystal violet staining based assay
Type: functional, organism-based
Conditions: not given

SMILES | EC50 [µM]
O=c1nc2c(cn1COCCO)Oc1ccccc1N2 | 7.2

System: Powassan virus
Assay: Antiviral activity against Powassan virus infected in pig PEK cells assessed as reduction in virus plaque formation preincubated with virus for 1 hr followed by cell infection and measured after 1 hr by crystal violet staining based assay
Type: functional, organism-based
Conditions: not given

SMILES | EC50 [µM]
CCCCCCCCCCOc1ccc2c(c1)N(C)c1nc(=O)n([C@H]3C[C@H](O)[C@@H](CO)O3)cc1O2 | 0.45
CN1c2ccccc2Oc2cn([C@H]3C[C@H](O)[C@@H](CO)O3)c(=O)nc21 | > 50
O=c1nc2c(cn1COCCO)Oc1ccccc1N2 | > 50

System: HEL
Assay: Cytotoxicity against human HEL cells assessed as reduction in cell viability measured after 3 days by beckman coulter counting method
Type: cell-based
Conditions: 72 h, time 3 day
Procedure, shortened: as §2

SMILES | CC50 [µM]
CCCCCCCCCCOc1ccc2c(c1)N(C)c1nc(=O)n([C@H]3C[C@H](O)[C@@H](CO)O3)cc1O2 | > 100
Nc1nc(O)c2ncn(COC(CO)CO)c2n1 [GANCICLOVIR] | > 300
CN1c2ccccc2Oc2cn([C@H]3C[C@H](O)[C@@H](CO)O3)c(=O)nc21 | > 100
CCCCCCCCCOc1ccc2c(c1)Nc1nc(=O)n(COCCO)cc1O2 | > 100
O=c1nc2c(cn1COCCO)Oc1ccccc1N2 | > 100

System: not listed separately
Assay: Selectivity index, ratio of CC50 for human HEL cells to EC50 for antiviral activity against thymidine kinase deficient Varicella zoster virus
Type: toxicity
Conditions: read-out: Ratio CC50/EC50

SMILES | selectivity ratio
CCCCCCCCCCOc1ccc2c(c1)N(C)c1nc(=O)n([C@H]3C[C@H](O)[C@@H](CO)O3)cc1O2 | > 6

System: Chikungunya virus
Assay: Antiviral activity against Chikungunya virus infected in African green monkey Vero cells assessed as reduction in virus plaque formation preincubated with virus for 1 hr followed by cell infection and measured after 1 hr by crystal violet staining based assay
Type: functional, organism-based
Conditions: not given

SMILES | EC50 [µM]
CCCCCCCCCCOc1ccc2c(c1)N(C)c1nc(=O)n([C@H]3C[C@H](O)[C@@H](CO)O3)cc1O2 | 0.71
CN1c2ccccc2Oc2cn([C@H]3C[C@H](O)[C@@H](CO)O3)c(=O)nc21 | > 50
O=c1nc2c(cn1COCCO)Oc1ccccc1N2 | 28

System: Influenza A virus
Assay: Antiviral activity against Influenza A virus (H1N1) infected in MDCK cells assessed as reduction in cytopathic effect preincubated with cells for 1 hrs followed by viral addition and measured after 24 hrs by Reed-Muench method
Type: functional, organism-based
Conditions: not given
Procedure, shortened: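 MDCK monolayers were pre-incubated 1 h at 37 °C with 3-fold compound dilutions (from 2 mg/mL DMSO stock), then infected at MOI 1 for 24 h. Supernatant yield was titrated by 10-fold dilutions on fresh MDCK for 72 h. Titre was read by hemagglutination with 1% chicken erythrocytes and calculated by Reed-Muench as TID50 per 100 μL.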

SMILES | EC50 [µM]
CCCCCCCCCCOc1ccc2c(c1)N(C)c1nc(=O)n([C@H]3C[C@H](O)[C@@H](CO)O3)cc1O2 | 23
CCCCCCCCCOc1ccc2c(c1)Nc1nc(=O)n(COCCO)cc1O2 | > 100
O=c1nc2c(cn1COCCO)Oc1ccccc1N2 | 25
CCC(CC)O[C@@H]1C=C(C(=O)O)C[C@H](N)[C@H]1NC(C)=O [OSELTAMIVIR CARBOXYLATE] | 2.9

System: not listed separately
Assay: Selectivity index, ratio of CC50 for pig PEK cells to EC50 for Antiviral activity against Tick-borne virus encephalitis infected in pig PEK cells
Type: toxicity, cell-based
Conditions: read-out: Ratio CC50/EC50

SMILES | selectivity ratio
O=c1nc2c(cn1COCCO)Oc1ccccc1N2 | > 4

System: not listed separately
Assay: Cytotoxicity in pig PEK cells assessed as reduction in cell viability measured after 5 days by resazurin dye based assay
Design: species or system Sus scrofa, Kidney
Conditions: 120 h, time 5 day
Procedure, shortened: (§3)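 Cells (about 10⁵/well, 5% FBS) were added to two-fold compound dilutions (eight concentrations from 100 μM; DMSO control) and held 5 days at 36.5 °C in CO2. Medium was then replaced with resazurin (25 μg/mL) for 4 h and stopped with SDS. Fluorescence was read at Ex 525 / Em 580–640 nm, with background wells without resazurin subtracted. Done in two replicates; CC50 calculated.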

SMILES | CC50 [µM]
CCCCCCCCCCOc1ccc2c(c1)N(C)c1nc(=O)n([C@H]3C[C@H](O)[C@@H](CO)O3)cc1O2 | 79
CN1c2ccccc2Oc2cn([C@H]3C[C@H](O)[C@@H](CO)O3)c(=O)nc21 | > 100
O=c1nc2c(cn1COCCO)Oc1ccccc1N2 | > 100

System: Human alphaherpesvirus 3
Assay: Antiviral activity against thymidine kinase positive Varicella zoster virus
Type: functional, organism-based
Conditions: not given
Procedure, shortened: as §1

SMILES | EC50 [µM]
CCCCCCCCCCOc1ccc2c(c1)N(C)c1nc(=O)n([C@H]3C[C@H](O)[C@@H](CO)O3)cc1O2 | 10.7
CN1c2ccccc2Oc2cn([C@H]3C[C@H](O)[C@@H](CO)O3)c(=O)nc21 | > 100
CCCCCCCCCOc1ccc2c(c1)Nc1nc(=O)n(COCCO)cc1O2 | > 100
O=c1nc2c(cn1COCCO)Oc1ccccc1N2 | > 100

System: Vero
Assay: Cytotoxicity in African green monkey Vero cells assessed as reduction in cell viability measured after 5 days by resazurin dye based assay
Conditions: chlorocebus sabaeus, vero, 120 h; time 5 day
Procedure, shortened: as §3

SMILES | CC50 [µM]
CCCCCCCCCCOc1ccc2c(c1)N(C)c1nc(=O)n([C@H]3C[C@H](O)[C@@H](CO)O3)cc1O2 | 59
CN1c2ccccc2Oc2cn([C@H]3C[C@H](O)[C@@H](CO)O3)c(=O)nc21 | > 100
O=c1nc2c(cn1COCCO)Oc1ccccc1N2 | > 100

System: SARS-CoV-2
Assay: Antiviral activity against SARS COV-2 infected in monkey vero cells assessed as reduction in virus-induced cytopathic effect preincubated with virus for 1 hr followed by cell infection and measured after 5 days by microscopic analysis
Type: functional, organism-based
Conditions: Severe acute respiratory syndrome coronavirus 2, Vero

SMILES | EC50 [µM]
CCCCCCCCCCOc1ccc2c(c1)N(C)c1nc(=O)n([C@H]3C[C@H](O)[C@@H](CO)O3)cc1O2 | > 100
CN1c2ccccc2Oc2cn([C@H]3C[C@H](O)[C@@H](CO)O3)c(=O)nc21 | > 100
CCCCCCCCCOc1ccc2c(c1)Nc1nc(=O)n(COCCO)cc1O2 | > 100
O=c1nc2c(cn1COCCO)Oc1ccccc1N2 | > 100

System: Human betaherpesvirus 5
Assay: Antiviral activity against Human cytomegalovirus AD169
Type: functional, organism-based
Conditions: Human betaherpesvirus 5, AD169
Procedure, shortened: as §1

SMILES | EC50 [µM]
CCCCCCCCCCOc1ccc2c(c1)N(C)c1nc(=O)n([C@H]3C[C@H](O)[C@@H](CO)O3)cc1O2 | > 20
Nc1nc(O)c2ncn(COC(CO)CO)c2n1 [GANCICLOVIR] | 19
CN1c2ccccc2Oc2cn([C@H]3C[C@H](O)[C@@H](CO)O3)c(=O)nc21 | > 100
CCCCCCCCCOc1ccc2c(c1)Nc1nc(=O)n(COCCO)cc1O2 | > 100
O=c1nc2c(cn1COCCO)Oc1ccccc1N2 | > 100

System: Human alphaherpesvirus 3
Assay: Antiviral activity against thymidine kinase deficient Varicella zoster virus
Type: functional, organism-based
Conditions: not given
Procedure, shortened: as §1

SMILES | EC50 [µM]
CCCCCCCCCCOc1ccc2c(c1)N(C)c1nc(=O)n([C@H]3C[C@H](O)[C@@H](CO)O3)cc1O2 | 15.1
CN1c2ccccc2Oc2cn([C@H]3C[C@H](O)[C@@H](CO)O3)c(=O)nc21 | > 100
CCCCCCCCCOc1ccc2c(c1)Nc1nc(=O)n(COCCO)cc1O2 | > 100
O=c1nc2c(cn1COCCO)Oc1ccccc1N2 | > 100

System: Respiratory syncytial virus
Assay: Antiviral activity against Respiratory syncytial virus assessed as reduction in virus-induced cytopathic effect by MTS assay
Type: functional, organism-based
Conditions: human respiratory syncytial virus

SMILES | EC50 [µM]
CCCCCCCCCCOc1ccc2c(c1)N(C)c1nc(=O)n([C@H]3C[C@H](O)[C@@H](CO)O3)cc1O2 | > 100
CN1c2ccccc2Oc2cn([C@H]3C[C@H](O)[C@@H](CO)O3)c(=O)nc21 | > 100
NC(=O)c1ncn([C@@H]2O[C@H](CO)[C@@H](O)[C@H]2O)n1 [RIBAVIRIN] | 2
O=c1nc2c(cn1COCCO)Oc1ccccc1N2 | > 100
